# Activity calls are given as the source filed them. The rule behind the calls is not given here.
# Assays:
# Escherichia coli [1] = assay: Antimicrobial activity against Escherichia coli MC4100 at 42 degC; type: functional
# Outline: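 Liquid growth inhibition in Mueller-Hinton medium, run in triplicate. Compound was dissolved in ethanol/10 mM potassium phosphate pH 7.8, and its concentration was set by absorbance at 236 nm. Varying concentrations were added to mid-log E. coli MC4100 and incubated 24 h at 42 °C, then plated at 37 °C overnight for CFU. MIC = concentration giving 99.9% growth inhibition (NCCLS).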
# [2] = Toxicity against human erythrocytes assessed as hemolytic activity; type: cell-based, Erythrocyte
# Outline: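 Human erythrocytes were washed in Tris-buffered saline pH 7.4. Cells at 2.5×10^8 cells/ml were exposed to 3.1–50 μg/ml compound for 30 min at 42 °C with gentle shaking, chilled, and centrifuged. Hemoglobin in the supernatant was read at 550 nm after 10-fold dilution in 0.5% NH4OH. Saponin 100 mg/liter = 100%, phosphate buffer = 0%. EC50 from dose-response curves.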
# [3] = Inhibition of Escherichia coli MC4100 DnaK assessed as effect on luciferase refolding
# Outline: (§1)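 Firefly luciferase was denatured 1 h at 10 °C in 6.0 M guanidinium chloride with 5 mM DTT, Tris pH 7.4, at 2.08 μM. It was diluted to 10.4 nM into MOPS pH 7.8 buffer with 1 mM ATP, 5 mM MgCl2, 436 nM DnaK, 160 nM DnaJ and 436 nM GrpE, preincubated 10 min with compound, at 10 °C and 30 °C. Activity was read by luminescence after 1 h. IC50 from a one-site competition fit.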
# [4] = Displacement of sigma32 derived peptide from Escherichia coli MC4100 DnaK
# Escherichia coli [5] = assay: Inhibition of Escherichia coli MC4100 DnaK-reduced carboxymethylated lactalbumin complex at >25 uM
# Escherichia coli [6] = assay: Antimicrobial activity against Escherichia coli MC4100 up to 1.4 mg/ml at 37 degC; type: functional, organism-based
# Escherichia coli [7] = assay: Increase in transcriptional activity of heat shock inducible PhtrP-lacZ promoter of sigma32 gene in Escherichia coli MC4100 at 200 uM assessed as beta galactosidase activity after 12 hrs at 42 degC; type: functional, organism-based
# Escherichia coli [8] = assay: Induction of heat shock response in Escherichia coli MC4100 at 30 degC; type: functional, organism-based
# Escherichia coli [9] = assay: Antimicrobial activity against Escherichia coli MC4100 at 30 degC; type: functional
# Escherichia coli [10] = assay: Inhibition of Escherichia coli MC4100 DnaK-reduced carboxymethylated lactalbumin complex up to 500 uM
# [11] = Inhibition of secondary amide peptide bond cis/trans isomerase activity of Escherichia coli MC4100 DnaK assessed as RNase T1P39A refolding assay
# Escherichia coli [12] = assay: Increase heat shock-induced protein aggregation in wild type Escherichia coli MC4100; type: functional, organism-based
# Outline: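 Wild-type MC4100 was grown at 30 °C to mid-exponential phase, exposed 15 min to compound (0.13 or 0.066 mg/ml), heat-shocked 30 min at 45 °C, then recovered 3 h at 30 °C. The Nonidet P-40-insoluble aggregated protein fraction was isolated by lysozyme/sonication lysis and differential centrifugation, then run on 12.5% SDS-PAGE with Coomassie stain, equal cell numbers per lane. ΔdnaK cells were the reference.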
# Escherichia coli [13] = assay: Binding affinity to DnaK in Escherichia coli MC4100 at 0.7 mM by pull-down assay
# Outline: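 MC4100 grown overnight in LB at 42 °C and lysed by sonication. Lysate incubated 1 h at room temperature with 0.7 mM biotinylated inhibitor in buffer C (20 mM Tris/HCl pH 7.5, 50 mM KCl, 1 mM MgCl2). BSA-blocked streptavidin beads then added for a further 1 h. Beads washed twice; bound protein eluted with 1.92 mM (final) non-biotinylated parent inhibitor. Read by SDS-PAGE and anti-DnaK immunoblot.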
# [14] = Inhibition of secondary amide peptide bond cis/trans isomerase activity of Escherichia coli MC4100 DnaK/DnaJ/GrpE assessed as luciferase refolding; outline: as §1
# Escherichia coli [15] = assay: Antimicrobial activity against Escherichia coli MC4100 delta-tig at 30 degC; type: functional
# Escherichia coli [16] = assay: Activation of Escherichia coli MC4100 RNA polymerase at 200 uM by transcription assay
# Outline: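 In vitro transcription of small circular single-strand DNA universal templates by purified E. coli RNA polymerase core enzyme, run per the kit manufacturer's protocol.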
# Escherichia coli [17] = assay: Increase in transcriptional activity of heat shock inducible PhtrL-lacZ promoter of sigma32 gene in Escherichia coli MC4100 at 200 uM assessed as beta galactosidase activity after 12 hrs at 42 degC; type: functional, organism-based
# Escherichia coli [18] = assay: Increase in transcriptional activity of heat shock inducible pGroESL promoter of sigma32 gene in Escherichia coli MC4100 at 200 uM assessed as beta galactosidase activity after 12 hrs at 42 degC; type: functional
# Escherichia coli [19] = assay: Increase in transcriptional activity of heat shock inducible rpoDPhs promoter of sigma32 gene in Escherichia coli MC4100 at 200 uM assessed as beta galactosidase activity after 12 hrs at 42 degC; type: functional
# Escherichia coli [20] = assay: Inhibition of ATPase activity of Escherichia coli MC4100 DnaK at 150 uM
# Outline: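 Steady-state ATPase assay. 1 µM DnaK preincubated with 150 µM inhibitor for 10 min at 30 °C. Reaction started with 330 µM ATP and followed for at least 10 min.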
# Escherichia coli [21] = assay: Inhibition of IPTG-induced thermotolerance in heat shocked Escherichia coli MC4100 expressing delta-DnaK at 1.35 mM; type: functional, organism-based
# Outline: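 E. coli MC4100 ΔdnaK pTrc99A-DnaK was grown at 30 °C in Terrific Broth and induced 1 h with 0–1.0 mM IPTG. Cells were heat-shocked 210 s at 57 °C with 1.35 mM compound added just before, then iced 2 min. Serial dilutions were spotted on LB with marker and IPTG and grown 12 h at 30 °C. DnaK levels were checked by immunoblot.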
# Escherichia coli [22] = assay: Effect on membrane permeability of Escherichia coli MC4100 assessed as beta lactamase activity in medium at 25 degC; type: functional
# Outline: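 Cells were grown with 200 μM compound for 24 h. β-Lactamase activity released to the medium was compared with total activity.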
Structure (SMILES),MIC (Escherichia coli [1]),EC50 [2],IC50 [3],also measured
CCCCCCCCCCCCCC(=O)NCc1ccc(C(=O)N[C@H](C(N)=O)[C@@H](C)CC)cc1,1200 µg/mL,100 µg/mL,6.1 µg/mL,
CCCCCCCCCCCCCC(=O)NCc1ccc(C(=O)NCC(=O)O)cc1,> 500 µg/mL,> 50 µg/mL,5.5 µg/mL,
CCCCCCCCCCCCCC(=O)NCCc1ccc(C(=O)N[C@H](C(=O)O)[C@@H](C)CC)cc1,640 µg/mL,35 µg/mL,2.6 µg/mL,
CCCCCCCCCC(=O)NCc1ccc(C(=O)N[C@H](C(=O)O)[C@@H](C)CC)cc1,490 µg/mL,> 1000 µg/mL,40.4 µg/mL,
CC(C)C[C@H](NC(=O)[C@H](CC(C)C)NC(=O)[C@H](CCCNC(=N)N)NC(=O)[C@@H](N)CC(N)=O)C(=O)N[C@@H](CC(C)C)C(=O)N[C@H](C(=O)NCC(=O)O)[C@@H](C)O,,,,IC50 [4]: 1300 nM; Activity (Escherichia coli [5]): Active
CCCCCCCCCCCC(=O)NCc1ccc(C(=O)N[C@H](C(=O)O)[C@@H](C)CC)cc1,650 µg/mL,400 µg/mL,1.9 µg/mL,
CCCCCCCCCCCCCC(=O)NCc1cccc(C(=O)N[C@H](C(=O)O)[C@@H](C)CC)c1,> 2000 µg/mL,84 µg/mL,7 µg/mL,
CCCCCCCCCCCCCCCCCC(=O)NCc1ccc(C(=O)N[C@H](C(=O)O)[C@@H](C)CC)cc1,3100 µg/mL,30 µg/mL,2.3 µg/mL,
CCCCCCCCCCCCCC(=O)NCc1ccc(C(=O)N[C@@H](CC(N)=O)C(=O)O)cc1,100 µg/mL,> 10 µg/mL,4.6 µg/mL,
CCCCCCCCCCCCCCCC(=O)NCc1ccc(C(=O)N[C@H](C(=O)O)[C@@H](C)CC)cc1,180 µg/mL,50 µg/mL,1.2 µg/mL,
CCCCCCCCCCCCCC(=O)NCc1ccc(C(=O)N[C@@H](CCC(N)=O)C(=O)O)cc1,2800 µg/mL,520 µg/mL,11.5 µg/mL,
CCCCCC/C=C\CCCCCCCC(=O)NCc1ccc(C(=O)N[C@H](C(=O)O)[C@@H](C)CC)cc1,1300 µg/mL,250 µg/mL,3.6 µg/mL,
CCCCCCCCCCCCCC(=O)NCc1ccc(C(=O)N[C@H](C(=O)O)[C@@H](C)CC)cc1,380 µg/mL,66 µg/mL,4.9 µg/mL,Activity (Escherichia coli [6]): inactive; Activity (Escherichia coli [7]): inactive; Activity (Escherichia coli [8]): inactive; MIC (Escherichia coli [9]): ≥ 5000 µg/mL; Activity (Escherichia coli [10]): inactive; IC50 [4]: 29100 nM; Kd [4]: 2600 nM; IC50 [11]: 2700 nM; Activity (Escherichia coli [12]): Active; Activity (Escherichia coli [13]): Active; IC50 [14]: 9500 nM; MIC (Escherichia coli [15]): 860 µg/mL; Activity (Escherichia coli [16]): inactive; Activity (Escherichia coli [17]): inactive; Fold change (Escherichia coli [18]): 2; Fold change (Escherichia coli [19]): 2; Activity (Escherichia coli [20]): inactive; Activity (Escherichia coli [21]): Active; Activity (Escherichia coli [22]): 0.89%
CCCCCCCCCCCCCC(=O)Nc1ccc(C(=O)N[C@H](C(=O)O)[C@@H](C)CC)cc1,> 60 µg/mL,> 10 µg/mL,1.1 µg/mL,
CC/C=C/CC(=O)NCc1ccc(C(=O)N[C@H](C(=O)O)[C@@H](C)CC)cc1,280 µg/mL,> 1500 µg/mL,35.9 µg/mL,
CCCC/C=C\CCCCCCCC(=O)NCc1ccc(C(=O)N[C@H](C(=O)O)[C@@H](C)CC)cc1,630 µg/mL,350 µg/mL,0.75 µg/mL,
CCCCCCCCCCCCCC(=O)NCc1ccc(C(=O)N[C@@H](Cc2ccccc2)C(=O)O)cc1,1200 µg/mL,> 200 µg/mL,3.9 µg/mL,
CCCCCC(=O)NCc1ccc(C(=O)N[C@H](C(=O)O)[C@@H](C)CC)cc1,1000 µg/mL,> 1500 µg/mL,> 400 µg/mL,Activity (Escherichia coli [18]): inactive; Activity (Escherichia coli [19]): inactive; Activity (Escherichia coli [22]): 3.68%
CC1(C)S[C@@H]2[C@H](NC(=O)[C@H](N)c3ccccc3)C(=O)N2[C@H]1C(=O)O [AMPICILLIN],14 µg/mL,,,

# — ChEMBL document CHEMBL1143821, “Fatty acyl benzamido antibacterials based on inhibition of DnaK-catalyzed protein folding” (J Biol Chem, 2007)
